Most compounds without a hit are left out; they make up all but 2.4% or so of the library.
CendR NRP1 mod: modulators of CendR peptide binding to human neuropilin-1; O14786; FAM-RPARPAR peptide binding to NRP-1, fluorescence polarization; inhibition, % at 25 µM; 360,000 tested, 0.85% active; AID 602438;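 active = inhibition or corrected inhibition above about 18%, plus a signal ratio from 0.5 to 1.5, limit read from the data, passing the limit was not always enough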
MIN6 prolif: MIN6 beta-cell proliferation induction; 330,000 tested, 0.29% active; MIN6 cells proliferation, ATPlite luminescence, 48 h; cells starved in 0.2% serum; 100% = growth in 10% serum; AID 2380; proliferation, % at 10 µM;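 active = compounds whose signal lies at least 3.5 SD above the mean of all wells on their plate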;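 also: 0% = DMSO-treated cells in low-serum medium and 100% = 10% serum control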
SENP1 inh: inhibitors of human SENP1 SUMO protease catalytic domain. recombinant SENP1 catalytic domain, CyPet-SUMO1-YPet FRET cleavage. inhibition, % at 10 µM. 360,000 tested, 0.21% active. AID 624204;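 active = inhibition at least 30% at 10 µM, raw YFP signal under a set limit, fluorescence ratio 0.5 to 1.5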;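 also: 0% = enzyme with DMSO and 100% = no enzyme wells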
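material = recombinant human SENP1 catalytic domain, His6-tagged | quantity = 20 pM enzyme | reagent = 25 nM SUMO1 FRET substrate | compound dosing = 10 µM single point, 0.5% DMSO | timing = 50 min enzyme reaction, room temperature, light-protected | detection = FRET, CFP and YFP emission | control set = no-enzyme low, enzyme-DMSO high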
DAGLB inhibitor: diacylglycerol lipase beta (human) inhibition; inhibition, % at 5.17 µM; 340,000 tested, 0.059% active; HEK293T DAGLB membrane lysate, EnzChek fluorogenic substrate; Q8NCG7; in the data active = inhibition above about 34%;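 also: 0% = enzyme with vehicle and 100% = wells lacking enzyme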
Target sequence (Q8NCG7 whole entry, looked up): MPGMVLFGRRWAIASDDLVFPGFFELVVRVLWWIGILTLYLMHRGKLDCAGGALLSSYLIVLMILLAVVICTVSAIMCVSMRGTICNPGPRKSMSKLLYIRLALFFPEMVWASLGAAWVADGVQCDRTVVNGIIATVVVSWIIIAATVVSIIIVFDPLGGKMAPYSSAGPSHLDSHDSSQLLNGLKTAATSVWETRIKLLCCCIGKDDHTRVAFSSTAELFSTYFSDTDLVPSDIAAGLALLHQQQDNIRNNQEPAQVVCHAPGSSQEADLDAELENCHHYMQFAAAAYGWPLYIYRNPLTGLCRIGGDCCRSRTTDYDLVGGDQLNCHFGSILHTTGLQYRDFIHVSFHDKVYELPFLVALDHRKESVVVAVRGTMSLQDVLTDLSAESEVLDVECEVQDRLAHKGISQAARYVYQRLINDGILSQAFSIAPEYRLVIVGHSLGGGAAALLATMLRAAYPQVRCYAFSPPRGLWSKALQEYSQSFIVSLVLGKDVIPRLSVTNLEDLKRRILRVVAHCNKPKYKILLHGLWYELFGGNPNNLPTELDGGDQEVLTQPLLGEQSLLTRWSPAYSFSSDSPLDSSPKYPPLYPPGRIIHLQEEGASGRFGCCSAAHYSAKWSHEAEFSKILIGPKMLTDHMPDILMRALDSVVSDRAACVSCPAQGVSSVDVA
Myeloid diff MLP: compounds promoting myeloid differentiation. 360,000 tested, 1% active. AID 624256. ER-HoxA9 myeloid progenitors, lysozyme-GFP differentiation, flow cytometry. calls only at 10 µM;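 active = normalized GFP-positive differentiation at or above the plate's own cutoff, the solvent-only control mean plus 3 SD; inconclusive = no clear call, values can overlap the other calls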;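 also: cells exposed to compound for four days before flow analysis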
MT1-MMP act inh: MT1-MMP (human) activation inhibition; P50281; HT1080 RFP-PRO-GFP cells, GFP/RFP ratio fluorescence, overnight; percent of plate control window, DMSO zero; GFP/RFP ratio change, % at 20 µM; 360,000 tested, 0.061% active;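 active = GFP/RFP ratio change of at least 30% with cell ATP level not reduced by more than half and red fluorescence within 50% of control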
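Compound: 20 µM single dose, 1% DMSO / System: HT1080 RFP-PRO-GFP cells / Controls: DMSO and RFP-L50D-GFP cell wells / Read-out basis: GFP/RFP fluorescence ratio / Schedule: overnight compound exposure at 37 °C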
* hit, by the source's call; i = inactive; ? = inconclusive; · = no result shown; + = active, no number; ! = not active in a repeat.

SMILES	CendR NRP1 mod	MIN6 prolif	SENP1 inh	DAGLB inhibitor	Myeloid diff MLP	MT1-MMP act inh
N#C/C(=C\C1=C(N2CCOCC2)C(=C\c2ccc(Cl)cc2)/CC1)C(=O)Nc1ccccc1F	-131	·	-6	3	+	4
CCOC(=O)N1CCN(C(=O)CSc2ccc3nnc(-c4cccnc4)n3n2)CC1	12	-1	2	-1	i	-2
O=C(C[C@@H]1C/C=C\CC[C@H](Cc2ccc(F)cc2)C(=O)OC[C@@H]2CCCN2C1=O)NCCO	20*	-2	-1	-1	i	0
O=C(CCC(=O)c1cccs1)Nc1nnc(C2CC2)s1	-1	-2	-2	0	i	9
CCCCCC/C=N/Nc1nnc(Cc2ccc(OC)c(OC)c2)c(=O)[nH]1	-5	-2	4	-3	+	-4
CCc1ccc(-c2cc3c(=O)n(CC(=O)NCCCN4CCN(CC)CC4)nc(C)n3n2)cc1	24*	-8	1	-1	i	3
Cc1cccc([C@@H]2[C@@H]3C(=O)N(Cc4ccccc4)C(=O)[C@@H]3[C@]3(Cc4ccc(Cl)cc4)C(=O)N(c4cccc(Br)c4)C(=O)N23)c1	-5	-5	3	-5	+	6
CC1CCc2cccc3c2N1c1cc(C#N)c(C#N)cc1O3 (stereo unspecified)	-24	-2	-26	0	+	-39
COc1ccc(OCC(=O)Nc2ccc(N3CCN(C(=O)c4ccccc4C)CC3)cc2)cc1	-6	-1	1	-4	+	5
Cc1ccccc1CSCC1Nc2ccc(C(=O)NCCc3ccccc3)cc2NC1=O (stereo unspecified)	-227	·	-18	-15	+	-21
CSc1ncccc1C(=O)OCC(=O)NC1CCCCC1	23*	0	0	-2	i	9
CCCNc1cc(C)oc(=O)c1C(=O)CC	2	-1	1	-3	i	0
C/C(=C\C(=O)O)C12CC3CC(CC(C3)C1)C2	4	-1	1	-3	i	-4
O=C(Nc1ccccn1)C1CCN(S(=O)(=O)c2ccc(Cl)cc2)CC1	5	-1	0	0	i	5
O=C(Nc1ccc(-c2cn3c(n2)SCC3)cc1)c1ccc2c(c1)OCO2	2	-2	-5	1	+	1
CCn1c(CSc2nnc3ccccn23)nc2cc(C(=O)O)ccc21	17	-5	-1	2	i	42*
CCN(CC)S(=O)(=O)c1ccc(-c2nnc(SCC(=O)N3c4ccccc4CC3C)n2CC)cc1 (stereo unspecified)	26*	-2	-1	-1	i	-1
COc1cccc(Nc2ncnc3sccc23)c1	2	-3	-108	0	+	0
C#CCOCCOCCOCCNc1nc(N2CCN(C(=O)CCCCCCCCCCNC(=O)[C@@H](CCSC)n3cc(CCO)nn3)CC2)nc(N2CCN(C(=O)CCCCCCCCCCNC(=O)[C@H](CCCN=C(N)N)n3cc(C[C@@H](C)CC)nn3)CC2)n1	21*	-7	-4	-1	i	5
O=C(CCNS(=O)(=O)c1ccc(Cl)cc1)N1CCN(c2ccccn2)CC1	15	-2	1	-1	i	0
COc1ccc(C(C)NC(=O)CCc2ccccc2)cc1 (stereo unspecified)	2	0	-2	-5	i	-4
CCOC(=O)c1sc2nc(C)nc(NCc3ccc(Cl)cc3)c2c1C	-7	-5	-1	-8	i	-9
COC(=O)C[C@@H]1CC[C@@H](NC(=O)C2CCC2)[C@@H](CO)O1	-4	·	4	·	i	·
COc1ccc2c(c1)c(C(C)=O)c(C)n2-c1ccc(C(C)=O)cc1	2	-1	0	1	i	-13
CN(C(=O)c1cccc(Nc2ccc(-c3ccc4c(c3)OCCO4)nn2)c1)C1CCCCC1	-15	-6	5	-1	i	0
SMILES	CendR NRP1 mod	MIN6 prolif	SENP1 inh	DAGLB inhibitor	Myeloid diff MLP	MT1-MMP act inh
Cc1ccc(C)c(C(=O)COC(=O)C(C)N2C(=O)C3C4CCC(C4)C3C2=O)c1 (stereo unspecified)	-3	4	1	-2	i	1
O=C(Nc1nnc(SCc2cccc3ccccc23)s1)C1COc2ccccc2O1 (stereo unspecified)	2	0	1	4	i	0
CC(C)(C)c1ccc(Oc2ccc(NC(=O)c3ccco3)cn2)cc1	7	-3	-2	-4	+	-13
CCOC(=O)C1=C(C)N(c2ccccc2)C(=O)/C1=C\c1cccs1	-5	0	0	1	i	-3
C[C@H](CO)N1C[C@H](C)[C@@H](CN(C)S(=O)(=O)c2ccccc2)Oc2ccc(NC(=O)Cc3ccccc3)cc2C1=O	24*	0	-1	-2	i	-1
CCc1ccc(S(=O)(=O)/N=C2/C=C(Sc3ncn[nH]3)C(=O)c3ccccc32)cc1	10	·	6	-3	i	-66
CC1(C)CC(N2CCCC2)=CC(=[N+]2CCCCCC2)C1	16	-6	-1	1	i	0
CC(=O)c1ccc(Nc2nc(C(N)CCc3ccccc3)cs2)cc1 (stereo unspecified)	-9	·	-3	·	i	-7
O=C(O)c1cc([N+](=O)[O-])ccc1Oc1ccccc1	26*	·	0	2	i	2
Cc1ccc2c(c1)c(=O)c1c3n2CCN(C(=O)CCl)C3CC1 (stereo unspecified)	26*	-4	-17	-1	i	-1
O=C(NCC(c1ccco1)N1CCCCC1)c1ccc([N+](=O)[O-])s1 (stereo unspecified)	-12	-7	2	·	+	3
CN1C(=O)CC(C(=O)O)SC1=Nc1cc(Cl)cc(Cl)c1 (stereo unspecified)	-3	-2	3	2	i	4
COc1cccc(N2CCN(CC(=O)C34CC5CC(CC(C5)C3)C4)CC2)c1	3	-3	-3	-1	i	-3
C=C[C@@H]1c2cc(C)ccc2N(S(=O)(=O)c2ccc(C)cc2)[C@H](c2ccc(OC(C)=O)cc2)C1(C#N)C#N	7	-7	1	-7	+	0
CC1CCC(NC(=O)C2CCC(CNS(=O)(=O)c3cccc4cccnc34)CC2)CC1 (stereo unspecified)	21*	-3	0	0	i	4
O=C(Nc1ccnn1C1CCN(C(=O)c2c(F)cccc2F)CC1)C1CC1	25*	0	0	-1	i	0
CCN(CC(=O)NCc1ccc(F)cc1)CC(=O)Nc1ccccc1-c1ccccc1	13	-2	2	-5	+	-3
O=C(Cn1cccc1C(=O)c1ccccc1)NCCCc1ccccc1	-7	2	1	-3	i	-1
CCN(CC)C(=O)Cn1cc(S(=O)(=O)CC(=O)NCc2ccc(C)cc2)c2ccccc21	22*	1	1	-1	i	-2
Oc1cc2ccccc2cc1-c1n[nH]c(=S)n1Cc1ccco1	21*	-4	-31	2	i	-9

Source: PubChem (several laboratories)
